Where “and” joins values, the source holds several entries; their conditions need not be identical. Equal entries are not always repeated. Calls of active or inactive are those of the source.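 How the source made its calls: active means compounds specific to the target that block phage lysis by more than 30% when retested across doses; inactive means the rest, not confirmed on retesting.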
Assays:
[1] = tested on: E. coli EV36 T7 phage lysis inhibition, OD600; test: E. coli EV36 sensitization to T7 phage – EV36 K1 hybrid, OD600, round 7, dose response (AID 624056)
Summary of the method: (§1)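 Material: Escherichia coli strain EV36, a K1 capsule/K-12 hybrid; quantity: 1:100 dilution of overnight culture; buffer or medium: LB broth; reagent: T7 bacteriophage; compound dosing: two-fold dilution series, 1% DMSO; incubation: 1.5 h compound pre-exposure at 37 °C shaking, then 3 h post-phage; detection: absorbance at 600 nm before and 3 h after phage addition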

[2] = as above; details: E. coli EV36 T7 phage lysis inhibition, OD600; at 5 µM (top of the series)
Summary of the method: as §1

| Compound | IC50 [1] | phage lysis inhibition [2] |
| --- | --- | --- |
| CCOc1ccc(-c2cc(NC(=O)c3c(F)cccc3F)c(C(=O)O)s2)cc1 | 410 nM |  |
| O=C(Nc1cc(-c2ccc(OCCCC(F)(F)F)cc2)sc1C(=O)O)c1cc(Br)c(Br)o1 |  | -21.6% (inactive) and -21.4% (inactive) |
| O=C(Nc1cc(-c2ccc(OCCC(F)(F)F)cc2)sc1C(=O)O)c1ccc(Br)o1 | 320 nM |  |
| [N-]=[N+]=NCCOc1ccc(-c2cc(NC(=O)c3c(F)cccc3F)c(C(=O)O)s2)cc1 | 310 nM |  |
| CCCCOc1ccc(-c2cc(NC(=O)c3c(F)cc(F)cc3F)c(C(=O)O)s2)cc1 | 330 nM |  |
| O=C(O)c1sc(-c2ccc(OC(F)(F)F)cc2)cc1NC(=O)c1c(F)cccc1F | 1360 nM |  |
| O=C(Nc1ccncc1)c1ccc2ncsc2c1 | 660 nM | 126% (inactive) |
| CC(C)(C)c1ccc(-c2cc(NC(=O)c3ccc(Br)s3)c(C(=O)O)s2)cc1 |  | -11.6% (inactive) |
| CCCc1ccc(-c2cc(NC(=O)c3c(F)cccc3F)c(C(=O)O)s2)cc1 | 560 nM |  |
| O=C(O)c1sc(-c2ccc(OCCC(F)(F)F)cc2)cc1NC(=O)c1c(F)cccc1F | 50 nM |  |
| O=C(Nc1cc(-c2ccc(OCCCC(F)(F)F)cc2)sc1C(=O)O)c1ccc(Br)o1 | 480 nM |  |
| O=C(NC1CCNCC1)c1ccc2ncsc2c1 |  | 121% (inactive) |
| CCOc1ccc(-c2cc(NC(=O)c3c(F)cc(F)cc3F)c(C(=O)O)s2)cc1 | 1830 nM |  |
| CCOc1ccc(-c2cc(NC(=O)c3c(F)cccc3C(F)(F)F)c(C(=O)O)s2)cc1 | 2650 nM |  |
| O=C(O)c1sc(-c2ccc(OCCCC(F)(F)F)cc2)cc1NC(=O)c1c(F)cc(F)cc1F | < 650 nM |  |
| CCCCOc1ccc(-c2cc(NC(=O)c3cc(Br)c(Br)o3)c(C(=O)O)s2)cc1 | 960 nM |  |

| Compound | IC50 [1] | phage lysis inhibition [2] |
| --- | --- | --- |
| O=C(Nc1cc(-c2ccc(OC(F)(F)F)cc2)sc1C(=O)O)c1cc2ccccc2o1 |  | 2.17% (inactive) |
| O=C(O)c1sc(-c2ccc(OCCCC(F)(F)F)cc2)cc1NC(=O)c1c(F)cccc1F | 90 nM |  |
| CCCc1ccc(-c2cc(NC(=O)c3cc(Br)c(Br)o3)c(C(=O)O)s2)cc1 | 2350 nM |  |
| O=C(Nc1cc(-c2ccc(OC(F)(F)F)cc2)sc1C(=O)O)c1ccc(Br)o1 | 1170 nM |  |
| CCCc1ccc(-c2cc(NC(=O)c3c(F)cc(F)cc3F)c(C(=O)O)s2)cc1 | 1520 nM |  |
| CCCc1ccc(-c2cc(NC(=O)c3ccc(Br)o3)c(C(=O)O)s2)cc1 | 340 nM |  |
| O=C(O)c1sc(-c2ccc(OCC(F)(F)F)cc2)cc1NC(=O)c1c(F)cc(F)cc1F | 1880 nM |  |
| O=C(O)c1sc(-c2ccc(OCCC(F)(F)F)cc2)cc1NC(=O)c1c(F)cc(F)cc1F | 440 nM |  |
| O=C(NCc1ccncc1)c1ccc2ncsc2c1 |  | 123% (inactive) |
| CCCCOc1ccc(-c2cc(NC(=O)c3ccc(Br)o3)c(C(=O)O)s2)cc1 | 320 nM |  |
| CCCCOc1ccc(-c2cc(NC(=O)c3c(F)cccc3F)c(C(=O)O)s2)cc1 | 290 nM |  |
| O=C(O)c1sc(-c2ccc(OCC(F)(F)F)cc2)cc1NC(=O)c1c(F)cccc1F | 350 nM |  |
| O=C(NCCc1ccncc1)c1ccc2ncsc2c1 |  | 124% (inactive) |
| CCCOc1ccc(-c2cc(NC(=O)c3c(F)cc(F)cc3F)c(C(=O)O)s2)cc1 | 530 nM |  |
| O=C(Nc1cc(-c2ccc(OCC(F)(F)F)cc2)sc1C(=O)O)c1ccc(Br)o1 | 330 nM |  |
| O=C(Nc1cc(-c2ccc(OC(F)(F)F)cc2)sc1C(=O)O)c1cccc(F)c1 |  | 75.5% (inactive) |
